ChEMBL document CHEMBL3102831 (Bioorg Med Chem Lett, 2014)
pIC50: −log10 of the molar value. Calls of active or inactive are those of the source. No cut-off for these calls is given here.

Key:
[1] = Cytotoxicity against human SPCA2 cells after 48 hrs by MTT assay; assay type: functional, cell-based; details: SPCA2, 48 h
HepG2 = assay: Cytotoxicity against human HepG2 cells after 48 hrs by MTT assay; assay type: functional, cell-based; details: HepG2, 48 h
HCT-116 [2] = assay: Cytotoxicity against human HCT116 cells after 48 hrs by MTT assay; assay type: functional, cell-based; details: HCT-116, 48 h
HUVEC = assay: Cytotoxicity against human HUVEC after 48 hrs by MTT assay; assay type: cell-based
CNE = assay: Cytotoxicity against human CNE cells after 48 hrs by MTT assay; assay type: functional, cell-based
HeLa = assay: Cytotoxicity against human HeLa cells after 48 hrs by MTT assay; assay type: functional, cell-based
HCT-116 [3] = assay: Induction of apoptosis in human HCT116 cells assessed as necrotic cells at 5 uM after 24 hrs using annexin V-FITC/propidium iodide by flow cytometry (reference value: 2.8%); assay type: functional
HCT-116 [4] = assay: Cell cycle arrest in human HCT116 cells assessed as accumulation at G2 phase at 5 uM after 48 hrs using propidium iodide staining by FACS analysis (reference value: 24.09%); assay type: functional
HCT-116 [5] = assay: Induction of apoptosis in human HCT116 cells assessed as late apoptotic cells at 5 uM after 24 hrs using annexin V-FITC/propidium iodide by flow cytometry (reference value: 3.3%); assay type: functional
HCT-116 [6] = assay: Induction of apoptosis in human HCT116 cells assessed as viable cells at 5 uM after 24 hrs using annexin V-FITC/propidium iodide by flow cytometry (reference value: 90%); assay type: functional; details: HCT-116, 24 h, read-out: Activity
HCT-116 [7] = assay: Cell cycle arrest in human HCT116 cells assessed as accumulation at G2 phase at 3 uM after 48 hrs using propidium iodide staining by FACS analysis (reference value: 24.09%); assay type: functional
HCT-116 [8] = assay: Induction of apoptosis in human HCT116 cells assessed as viable cells at 3 uM after 24 hrs using annexin V-FITC/propidium iodide by flow cytometry (reference value: 90%); assay type: functional; details: HCT-116, 24 h, read-out: Activity
HCT-116 [9] = assay: Cell cycle arrest in human HCT116 cells assessed as accumulation at S phase at 3 uM after 48 hrs using propidium iodide staining by FACS analysis (reference value: 36.84%); assay type: functional
DNA [10] = assay: Binding affinity to calf thymus DNA at DNA and compound ratio 1:1 to 6:1 by UV-vis absorption spectra analysis; assay type: nucleic-acid assay; details: Bos taurus
HCT-116 [11] = assay: Induction of apoptosis in human HCT116 cells assessed as apoptotic morphology at 3 to 5 uM after 24 hrs by Hoechst […] staining; assay type: functional, cell-based
Procedure, shortened: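 HCT116 cells were treated with compound at 3 and 5 µM for 24 h, alongside 24 h untreated controls. Cells were stained with Hoechst 33258 and examined by fluorescence microscopy. Bright blue nuclei from chromatin condensation and karyopyknosis were scored as apoptotic, and uniform light blue nuclei as live.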

HCT-116 [12] = assay: Cell cycle arrest in human HCT116 cells assessed as accumulation at S phase at 5 uM after 48 hrs using propidium iodide staining by FACS analysis (reference value: 36.84%); assay type: functional
HCT-116 [13] = assay: Cell cycle arrest in human HCT116 cells assessed as accumulation at G1 phase at 3 uM after 48 hrs using propidium iodide staining by FACS analysis (reference value: 39.08%); assay type: functional
HCT-116 [14] = assay: Induction of apoptosis in human HCT116 cells assessed as late apoptotic cells at 3 uM after 24 hrs using annexin V-FITC/propidium iodide by flow cytometry (reference value: 3.3%); assay type: functional
DNA [15] = assay: Binding affinity to F32T oligonucleotide DNA assessed as change in melting temperature by FRET assay
DNA [16] = assay: Binding affinity to calf thymus DNA at compound and GelRed ratio 1:1 to 9:1 by fluorescence emission spectra analysis; assay type: nucleic-acid assay; details: Bos taurus
Procedure, shortened: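 Competitive displacement assay. GelRed was pre-incubated with ct-DNA for 30 min at [GelRed]/[DNA] = 1:10, then titrated with compound. Emission was read around 590 nm with 350 nm excitation. Quenching constant Kq was obtained by linear Stern–Volmer fitting.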

HCT-116 [17] = assay: Induction of apoptosis in human HCT116 cells assessed as necrotic cells at 3 uM after 24 hrs using annexin V-FITC/propidium iodide by flow cytometry (reference value: 2.8%); assay type: functional
HCT-116 [18] = assay: Induction of apoptosis in human HCT116 cells assessed as early apoptotic cells at 3 uM after 24 hrs using annexin V-FITC/propidium iodide by flow cytometry (reference value: 3.9%); assay type: functional
HCT-116 [19] = assay: Induction of apoptosis in human HCT116 cells assessed as change in mitochondrial membrane potential at 3 to 5 uM after 24 hrs by JC-1 staining; assay type: functional, cell-based
Procedure, shortened: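 HCT116 cells were exposed for 24 h at 3 and 5 µM, with untreated 24 h controls, then stained with JC-1. Monomer and J-aggregates were excited at 514 and 585 nm. Emission was collected at 515–545 nm (green) and 570–600 nm (red), and cells were imaged by fluorescence microscopy.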

HCT-116 [20] = assay: Cell cycle arrest in human HCT116 cells assessed as accumulation at G1 phase at 5 uM after 48 hrs using propidium iodide staining by FACS analysis (reference value: 39.08%); assay type: functional
DNA [21] = assay: Binding affinity to calf thymus DNA at 1.5 x 10^-5 M by circular dichroism analysis; assay type: nucleic-acid assay; details: Bos taurus
Procedure, shortened: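 Circular dichroism spectra recorded on ct-DNA at 1.5 × 10^-4 M, alone and with compound at 1.5 × 10^-5 M. Spectra compared with and without compound.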

HCT-116 [22] = assay: Induction of apoptosis in human HCT116 cells assessed as early apoptotic cells at 5 uM after 24 hrs using annexin V-FITC/propidium iodide by flow cytometry (reference value: 3.9%); assay type: functional
HCT-116 [23] = assay: Induction of apoptosis in human HCT116 cells assessed as activation of caspase 3 and 8 after 24 hrs by RT-PCR analysis; assay type: functional, cell-based
HCT-116 [24] = assay: Induction of apoptosis in human HCT116 cells assessed as change in mitochondrial membrane potential after 24 hrs by JC-1 staining; assay type: functional, cell-based
Procedure, shortened: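 HCT116 cells treated 24 h at 3 and 5 µM, with untreated cells as 24 h control. Cells were stained with JC-1 and viewed by fluorescence microscopy. Monomer was excited at 514 nm with emission 515–545 nm (green); J-aggregates were excited at 585 nm with emission 570–600 nm (red). Potential loss is read as a red-to-green shift.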

HCT-116 [25] = assay: Cell cycle arrest in human HCT116 cells assessed as accumulation at G1 phase after 48 hrs using propidium iodide staining by FACS analysis (reference value: 39.08%); assay type: functional
Procedure, shortened: (§1)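 HCT116 cells exposed 48 h to compound at 3 and 5 µM, with untreated cells as control. Cells were stained with propidium iodide, and DNA content was measured by flow cytometry. Read-out is the percentage of cells in G1, S and G2 phases.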

HCT-116 [26] = assay: Cell cycle arrest in human HCT116 cells assessed as accumulation at S phase after 48 hrs using propidium iodide staining by FACS analysis (reference value: 23.29%); assay type: functional; procedure, shortened: as §1

SMILES: CCOP(=O)(OCC)C(NC(=O)c1cc(O)c2c(c1)C(=O)c1cccc(O)c1C2=O)c1ccc(OC)cc1 (stereo not drawn)
- pIC50 [1]: 4.41
- pIC50 (HepG2): 4.35
- pIC50 (HCT-116 [2]): 4.66
- pIC50 (HUVEC): < 4.00
- pIC50 (CNE): 4.37
- pIC50 (HeLa): 4.40

SMILES: CCOP(=O)(OCC)C(NC(=O)c1cc(O)c2c(c1)C(=O)c1cccc(O)c1C2=O)c1cccc(Cl)c1 (stereo not drawn)
- pIC50 [1]: 4.11
- pIC50 (HepG2): 4.14
- pIC50 (HCT-116 [2]): 4.65
- pIC50 (HUVEC): < 4.00
- pIC50 (CNE): 4.34
- pIC50 (HeLa): 4.14

SMILES: CCOP(=O)(OCC)C(NC(=O)c1cc(O)c2c(c1)C(=O)c1cccc(O)c1C2=O)c1ccccc1Cl (stereo not drawn)
- pIC50 [1]: 4.55
- pIC50 (HepG2): 4.41
- pIC50 (HCT-116 [2]): 4.32
- pIC50 (HUVEC): < 4.00
- pIC50 (CNE): 4.17
- pIC50 (HeLa): 4.45

SMILES: CCOP(=O)(OCC)C(NC(=O)c1cc(O)c2c(c1)C(=O)c1cccc(O)c1C2=O)c1cccc(OC)c1 (stereo not drawn)
- Activity (HCT-116 [3]): 2.6%
- pIC50 [1]: 4.55
- Activity (HCT-116 [4]): 17.9%
- Activity (HCT-116 [5]): 6.5%
- viability at 5 µM (HCT-116 [6]): 57.5%
- Activity (HCT-116 [7]): 20.09%
- viability at 3 µM (HCT-116 [8]): 53%
- Activity (HCT-116 [9]): 34.66%
- Kb (DNA [10]): 1.03 ×10⁴ /M
- Activity (HCT-116 [11]): Active
- pIC50 (HepG2): 4.66
- pIC50 (HCT-116 [2]): 5.27
- Activity (HCT-116 [12]): 32.44%
- Activity (HCT-116 [13]): 45.26%
- pIC50 (HUVEC): < 4.00
- Activity (HCT-116 [14]): 10.5%
- ΔTm (DNA [15]): 3.1 °C
- Kq (DNA [16]): 1660
- Activity (HCT-116 [17]): 4%
- Activity (HCT-116 [18]): 32.5%
- pIC50 (CNE): 4.62
- Activity (HCT-116 [19]): Active
- pIC50 (HeLa): 4.71
- Activity (HCT-116 [20]): 49.67%
- Activity (DNA [21]): Active
- Activity (HCT-116 [22]): 33.5%
- Activity (HCT-116 [23]): Dose-dependent effect

SMILES: CCOP(=O)(OCC)C(NC(=O)c1cc(O)c2c(c1)C(=O)c1cccc(O)c1C2=O)c1ccc(F)cc1 (stereo not drawn)
- pIC50 [1]: 4.61
- pIC50 (HepG2): 4.23
- pIC50 (HCT-116 [2]): 4.24
- pIC50 (HUVEC): < 4.00
- pIC50 (CNE): 4.46
- pIC50 (HeLa): 4.02

SMILES: CCOP(=O)(OCC)C(NC(=O)c1cc(O)c2c(c1)C(=O)c1cccc(O)c1C2=O)c1c2ccccc2cc2ccccc12 (stereo not drawn)
- pIC50 [1]: < 4.00
- pIC50 (HepG2): < 4.00
- pIC50 (HCT-116 [2]): < 4.00
- pIC50 (HUVEC): < 4.00
- pIC50 (CNE): < 4.00
- pIC50 (HeLa): < 4.00

SMILES: CCOP(=O)(OCC)C(NC(=O)c1cc(O)c2c(c1)C(=O)c1cccc(O)c1C2=O)c1ccc(Cl)cc1 (stereo not drawn)
- pIC50 [1]: 4.05
- pIC50 (HepG2): 4.06
- pIC50 (HCT-116 [2]): 4.21
- pIC50 (HUVEC): < 4.00
- pIC50 (CNE): 4.25
- pIC50 (HeLa): 4.06

SMILES: CCOP(=O)(OCC)C(NC(=O)c1cc(O)c2c(c1)C(=O)c1cccc(O)c1C2=O)c1ccc(Br)cc1 (stereo not drawn)
- pIC50 [1]: 4.05
- pIC50 (HepG2): 4.03
- pIC50 (HCT-116 [2]): 4.18
- pIC50 (HUVEC): < 4.00
- pIC50 (CNE): 4.37
- pIC50 (HeLa): 4.01

SMILES: O=c1[nH]cc(F)c(=O)[nH]1 [FLUOROURACIL]
- pIC50 [1]: 4.37
- pIC50 (HepG2): 4.52
- pIC50 (HCT-116 [2]): 5.24
- Activity (HCT-116 [24]): Active
- pIC50 (HUVEC): 4.25
- pIC50 (CNE): 4.40
- pIC50 (HeLa): 4.45
- Activity (HCT-116 [25]): 65.6%
- Activity (HCT-116 [26]): 28%
